Results gathered from unrelated publications.
Target: Megakaryocyte-associated tyrosine-protein kinase (MATK, Homo sapiens, UniProt P42679)
One construct used (P42679 1-507): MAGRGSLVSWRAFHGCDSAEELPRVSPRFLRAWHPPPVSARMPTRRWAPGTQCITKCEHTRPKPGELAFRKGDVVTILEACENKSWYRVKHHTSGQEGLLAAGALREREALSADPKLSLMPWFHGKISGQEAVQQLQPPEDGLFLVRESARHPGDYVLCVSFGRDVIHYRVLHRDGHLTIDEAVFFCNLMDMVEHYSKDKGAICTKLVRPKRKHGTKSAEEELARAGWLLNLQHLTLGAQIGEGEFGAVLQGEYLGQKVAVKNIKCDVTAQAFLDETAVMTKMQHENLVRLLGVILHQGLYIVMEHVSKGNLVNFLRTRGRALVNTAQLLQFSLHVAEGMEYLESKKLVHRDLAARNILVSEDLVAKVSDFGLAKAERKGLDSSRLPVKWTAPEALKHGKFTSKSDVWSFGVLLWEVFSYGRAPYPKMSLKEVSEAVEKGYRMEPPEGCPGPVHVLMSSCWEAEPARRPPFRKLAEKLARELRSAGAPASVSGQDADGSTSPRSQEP

CCOCCn1cc(C(=O)Nc2ccc(-n3nc(-c4cccnc4)cc3C(F)(F)F)cn2)ccc1=O — remaining binding (cell-free assay, competition with immobilised ligand; 1 µM): 90%
CC(C)(C)c1nc(-c2cccc(NS(=O)(=O)c3c(F)cccc3F)c2F)c(-c2ccnc(N)n2)s1 — remaining activity (enzyme activity, inhibitor, radiometric; 1 µM): 90%
CC1=C(C#N)C(c2ccc3c(c2)c(NC(=O)c2ccccc2C)nn3C)C(C#N)=C(C)N1 — remaining binding (cell-free assay, competition with immobilised ligand; 1 µM): 79%
Cc1sc(C(=O)NC2COC2)cc1-n1cc(NC(=O)Nc2c(F)cccc2Cl)cn1 — remaining activity (enzyme activity, inhibitor; 10 µM): 97.8%
Cc1ccc(C(=O)Nc2ccc(CN3CCN(C)CC3)c(C(F)(F)F)c2)cc1C#Cc1cnc2cccnn12 — remaining activity (enzyme activity, inhibitor; 23.5 nM): 52%
Nc1ncnc2occ(-c3ccc(NC(=O)Nc4cc(C(F)(F)F)ccc4F)cc3)c12 — remaining signal (cell-free assay, inhibitor; 20 µM): 13%
CNC(=O)c1cc(Oc2ccc(NC(=O)Nc3ccc(Cl)c(C(F)(F)F)c3)cc2)ccn1 — remaining signal (cell-free assay; 0.5 µM): 114%
O=c1nc(-c2ccccn2)sc2ccccc12 — remaining binding (binding, competition with immobilised ligand; 1 µM): 100%
COc1cc2ncnc(Nc3ccc(Oc4ccccc4)c(C)c3C)c2cc1OC — inhibition (enzyme activity, inhibitor; 1 µM): -2%
O=C1Nc2ccc(Cl)cc2C1=Cc1cc(Cl)c(O)c(Cl)c1 — remaining signal (cell-free assay; 0.5 µM): 82.2%
CCCS(=O)(=O)Nc1ccc(F)c(C(=O)c2c[nH]c3ncc(-c4ccc(Cl)cc4)cc23)c1F — inhibition (enzyme activity, inhibitor; 1 µM): < 20%
O=C(Nc1cnn(-c2csc(C(=O)NC3COC3)c2)c1)Nc1ccccc1Cl — remaining activity (enzyme activity, inhibitor; 5 µM): 99.7%
